Measured values as given in ChEMBL document CHEMBL1165906, “Cytotoxic N-(fluorenyl-9-methoxycarbonyl) (Fmoc)-dipeptides: structure-activity relationships and synergistic studies” (Eur J Med Chem, 2010).
Calls of active or inactive are those of the source. The calls are words filed in the database; no cut-off is given here.

What was measured:
MDA-MB-231 = assay: Cytotoxicity against human MDA-MB-231 cells after 72 hrs by MTT assay; format: functional, cell-based; settings: MDA-MB-231, 72 h
Summary of the method: (§1)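 Freshly trypsinized cells were seeded at 5000–10,000 per well in 96-well plates. […] Attached cells were given MTT (0.5 mg/ml, 1 h), solubilized in DMSO and read at 550 nm. IC₅₀ came from survival curves as mean ± S.E.M., n = 2.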

MCF7 = assay: Cytotoxicity against human MCF7 cells after 72 hrs by MTT assay; format: functional, cell-based; settings: MCF7, 72 h; summary of the method: as §1
A549 = assay: Cytotoxicity against human A549 cells after 72 hrs by MTT assay; format: functional, cell-based; settings: A549, 72 h; summary of the method: as §1
[1] = Cytotoxicity against human Hep3B cells after 72 hrs by MTT assay; format: functional, cell-based, Hep 3B2
Summary of the method: (§2)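 Freshly trypsinized cells were seeded at 5000–10,000 per well in 96-well plates. Attached cells were given MTT (0.5 mg/ml, 1 h), solubilized in DMSO and read at 550 nm. IC₅₀ came from survival curves as mean ± S.E.M., n = 2.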

Ca9-22 = assay: Cytotoxicity against human Ca9-22 cells after 72 hrs by MTT assay; format: functional, cell-based; settings: Ca9-22, 72 h; summary of the method: as §1
HepG2 = assay: Cytotoxicity against human HepG2 cells after 72 hrs by MTT assay; format: functional, cell-based; settings: HepG2, 72 h; summary of the method: as §2
Hepatitis C virus [2] = assay: Antiviral activity against HCV infected in human Huh7 cells assessed as inhibition of viral replication at 10 uM after 4 days; format: functional, Hepacivirus hominis; settings: Huh-7, 96 h
Summary of the method: (§3)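 Ava5 cells, Huh-7 hepatoma cells carrying a subgenomic HCV replicon, seeded at 5 ×10⁴ per well in 24-well plates and treated for 4 days. Cell extracts were normalized by protein assay and 5 µg was run on 8% SDS-PAGE and transferred to PVDF. Blots were blocked in 5% skim milk and probed for NS3 with GAPDH as loading control. Signals came from HRP secondaries and ECL and were quantified by densitometry.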

Hepatitis C virus [3] = assay: Antiviral activity against HCV infected in human Huh7 cells assessed as inhibition of viral replication at 5 uM after 4 days; format: functional, organism-based; settings: Hepacivirus hominis, Huh-7; summary of the method: as §3

O=C(N[C@@H](Cc1ccc2ccccc2c1)C(=O)N[C@@H](CO)Cc1ccccc1)OCC1c2ccccc2-c2ccccc21
IC50 (MDA-MB-231): > 55 µM | IC50 (MCF7): > 55 µM | IC50 (A549): > 55 µM

CC(=O)OC[C@H](Cc1ccccc1)NC(=O)[C@H](Cc1ccc(O)cc1)NC(=O)OCC1c2ccccc2-c2ccccc21
IC50 (MDA-MB-231): > 55 µM | IC50 [1]: > 55 µM | IC50 (MCF7): > 55 µM | IC50 (A549): > 55 µM | IC50 (Ca9-22): > 55 µM

O=C(N[C@@H](Cc1ccccc1)C(=O)N[C@H](COC(=O)c1ccccc1)Cc1ccccc1)OCC1c2ccccc2-c2ccccc21
IC50 (MDA-MB-231): > 55 µM | IC50 [1]: > 55 µM | IC50 (MCF7): > 55 µM | IC50 (HepG2): > 55 µM | IC50 (Ca9-22): > 55 µM

O=C(N[C@@H](Cc1ccc2ccccc2c1)C(=O)N[C@H](COC(=O)c1ccccc1)Cc1ccccc1)OCC1c2ccccc2-c2ccccc21
IC50 (MDA-MB-231): > 55 µM | IC50 [1]: > 55 µM | IC50 (MCF7): > 55 µM | IC50 (A549): > 55 µM | IC50 (HepG2): > 55 µM | IC50 (Ca9-22): > 55 µM

CC(=O)OC[C@H](Cc1ccccc1)NC(=O)[C@H](Cc1ccc2ccccc2c1)NC(=O)OCC1c2ccccc2-c2ccccc21
IC50 [1]: > 55 µM

O=C(N[C@@H](Cc1ccc(O)cc1)C(=O)N[C@H](CO)Cc1ccccc1)OCC1c2ccccc2-c2ccccc21
IC50 (MDA-MB-231): > 55 µM | IC50 (MCF7): > 55 µM | IC50 (A549): > 55 µM

CC(C)[C@H](NC(=O)OCC1c2ccccc2-c2ccccc21)C(=O)N[C@@H](CO)Cc1ccccc1
IC50 (MDA-MB-231): > 55 µM | IC50 (MCF7): > 55 µM | IC50 (A549): > 55 µM

CC(C)[C@H](NC(=O)OCC1c2ccccc2-c2ccccc21)C(=O)N[C@H](CO)Cc1ccccc1
IC50 (MDA-MB-231): > 55 µM | IC50 [1]: > 55 µM | IC50 (MCF7): > 55 µM | IC50 (A549): > 55 µM

O=C(N[C@@H](Cc1ccccc1)C(=O)N[C@H](CO)Cc1ccccc1)OCC1c2ccccc2-c2ccccc21
IC50 (MDA-MB-231): > 55 µM | IC50 [1]: > 55 µM | IC50 (MCF7): > 55 µM | IC50 (A549): > 55 µM | IC50 (HepG2): > 55 µM | IC50 (Ca9-22): > 55 µM

O=C(N[C@@H](Cc1ccccc1)C(=O)N[C@@H](COC(=O)c1ccccc1)Cc1ccccc1)OCC1c2ccccc2-c2ccccc21
IC50 (MDA-MB-231): > 55 µM | IC50 [1]: > 55 µM | IC50 (MCF7): > 55 µM | IC50 (Ca9-22): > 55 µM

CC(C)[C@H](NC(=O)OCC1c2ccccc2-c2ccccc21)C(=O)N[C@@H](COC(=O)c1ccccc1)Cc1ccccc1
IC50 (MDA-MB-231): > 55 µM | IC50 (MCF7): > 55 µM | IC50 (A549): > 55 µM | IC50 (HepG2): > 55 µM

O=C(N[C@@H](Cc1c[nH]c2ccccc12)C(=O)N[C@@H](COC(=O)c1ccccc1)Cc1ccccc1)OCC1c2ccccc2-c2ccccc21
inhibition at 10 µM (Hepatitis C virus [2]): 72% | inhibition (Hepatitis C virus [3]): inactive

O=C(N[C@@H](Cc1c[nH]c2ccccc12)C(=O)N[C@H](CO)Cc1ccccc1)OCC1c2ccccc2-c2ccccc21
IC50 (MDA-MB-231): > 55 µM | IC50 [1]: > 55 µM | IC50 (MCF7): > 55 µM | IC50 (Ca9-22): > 55 µM

CC(=O)OC[C@@H](Cc1ccccc1)NC(=O)[C@H](Cc1ccc2ccccc2c1)NC(=O)OCC1c2ccccc2-c2ccccc21
IC50 (MDA-MB-231): > 55 µM

O=C(N[C@@H](Cc1ccc(O)cc1)C(=O)N[C@H](COC(=O)c1ccccc1)Cc1ccccc1)OCC1c2ccccc2-c2ccccc21
IC50 (HepG2): > 55 µM

CC(=O)OC[C@@H](Cc1ccccc1)NC(=O)[C@H](Cc1ccc(O)cc1)NC(=O)OCC1c2ccccc2-c2ccccc21
IC50 (MDA-MB-231): > 55 µM | IC50 (MCF7): > 55 µM | IC50 (A549): > 55 µM

O=C(N[C@@H](Cc1ccccc1)C(=O)N[C@@H](CO)Cc1ccccc1)OCC1c2ccccc2-c2ccccc21
IC50 (MDA-MB-231): > 55 µM | IC50 [1]: > 55 µM | IC50 (MCF7): > 55 µM | IC50 (A549): > 55 µM | IC50 (HepG2): > 55 µM | IC50 (Ca9-22): > 55 µM

CC(=O)OC[C@H](Cc1ccccc1)NC(=O)[C@H](Cc1c[nH]c2ccccc12)NC(=O)OCC1c2ccccc2-c2ccccc21
IC50 [1]: > 55 µM | IC50 (MCF7): > 55 µM

COc1cccc2c1C(=O)c1c(O)c3c(c(O)c1C2=O)C[C@@](O)(C(=O)CO)C[C@@H]3O[C@H]1C[C@H](N)[C@H](O)[C@H](C)O1 [DOXORUBICIN]
IC50 (MDA-MB-231): 0.1 µM | IC50 (A549): 0.4 µM | IC50 (Ca9-22): 1.3 µM

CC(C)[C@H](NC(=O)OCC1c2ccccc2-c2ccccc21)C(=O)N[C@H](COC(=O)c1ccccc1)Cc1ccccc1
IC50 (MDA-MB-231): > 55 µM | IC50 [1]: > 55 µM | IC50 (MCF7): > 55 µM | IC50 (A549): > 55 µM | IC50 (HepG2): > 55 µM

CC(=O)OC[C@H](Cc1ccccc1)NC(=O)[C@@H](NC(=O)OCC1c2ccccc2-c2ccccc21)C(C)C
IC50 (MDA-MB-231): > 55 µM | IC50 [1]: > 55 µM | IC50 (MCF7): > 55 µM | IC50 (A549): > 55 µM | IC50 (Ca9-22): > 55 µM

O=C(N[C@@H](Cc1ccc(O)cc1)C(=O)N[C@@H](COC(=O)c1ccccc1)Cc1ccccc1)OCC1c2ccccc2-c2ccccc21
IC50 (MDA-MB-231): > 55 µM | IC50 [1]: > 55 µM | IC50 (MCF7): > 55 µM | inhibition at 10 µM (Hepatitis C virus [2]): 87% | inhibition (Hepatitis C virus [3]): inactive | IC50 (HepG2): > 55 µM

CC(=O)OC[C@@H](Cc1ccccc1)NC(=O)[C@H](Cc1ccccc1)NC(=O)OCC1c2ccccc2-c2ccccc21
IC50 (MCF7): > 55 µM

O=C(N[C@@H](Cc1ccc2ccccc2c1)C(=O)N[C@@H](COC(=O)c1ccccc1)Cc1ccccc1)OCC1c2ccccc2-c2ccccc21
IC50 (MDA-MB-231): > 55 µM

O=C(N[C@@H](Cc1ccc2ccccc2c1)C(=O)N[C@H](CO)Cc1ccccc1)OCC1c2ccccc2-c2ccccc21
IC50 (MDA-MB-231): > 55 µM | IC50 [1]: > 55 µM | IC50 (MCF7): > 55 µM

CC(=O)OC[C@H](Cc1ccccc1)NC(=O)[C@H](Cc1ccccc1)NC(=O)OCC1c2ccccc2-c2ccccc21
IC50 (MDA-MB-231): > 55 µM | IC50 [1]: > 55 µM | IC50 (MCF7): > 55 µM | IC50 (HepG2): > 55 µM | IC50 (Ca9-22): > 55 µM
